Drawing on ChEMBL document CHEMBL1129445 (J Med Chem, 1996), this text covers IC50, inhibition in vivo and ED50 for 4 molecules.

The species named for one assay is Homo sapiens. Kind of assay: Inhibition of human Lymphocyte proliferation. The IC50 values were determined by interpolation using cubic spline determination. Type of assay: functional. Put shortly:
(§1)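 Human PBMC are isolated on Ficoll from heparinized blood and plated at 2 × 10^5 cells/well in RPMI-1640 with 5% FCS. Cells are stimulated with PHA (10 μg/mL final) and given compound at time 0, at 4-6 concentrations between 0.001 and 20 μM (tested to 10 μM). Cultures run in quadruplicate for 72 h at 37 °C, 7% CO2, with [3H]thymidine (0.5 μCi/well) for the last 6 h. IC50 by cubic-spline interpolation of the means.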

For assay [1], the system named is Mus musculus. Kind of assay: Tested for the inhibition of murine PFC response at 12.5 mg/kg dose. Type of assay: functional.
Assay [2] has as its system Mus musculus. The experiment in a line: Tested for the inhibition of murine PFC response at 25 mg/kg dose. Type of assay: functional.
Assay [3] concerns Mus musculus. The experiment in a line: Tested for the inhibition of murine PFC response at 6.25 mg/kg dose. Type of assay: functional.
Assay [4] has as its system Mus musculus. Kind of assay: Tested for the inhibition of murine PFC response at 50 mg/kg dose. Type of assay: functional.
Assay [5] is filed under the species Mus musculus. Kind of assay: Effective dose was measured in mice as concentration required to inhibit 50% inhibition of Murine PFC response. Type of assay: functional. The procedure, abridged: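 Jerne plaque assay in female C3H or CD-1 mice immunized ip with SRBC on day 0, with oral daily dosing over the next 4 days. Splenic PFC per 10^6 WBC counted on day 4. ED50 read graphically from the dose-inhibition data.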

For assay [6], the target named is T1, Inosine-5'-monophosphate dehydrogenase 2 (Homo sapiens, UniProt P12268). Kind of assay: Compound was tested for inhibition of human recombinant type II Inosine Monophosphate Dehydrogenase. (tested to 100 and 10 uM conc). Put shortly: (§2)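 Reactions are run either at pH 7.4 (0.1 M K phosphate, 0.5 M KCl, 3 mM EDTA, 10 μg/mL BSA) or at pH 8.0 (0.1 M Tris-HCl, 0.1 M KCl, 3 mM EDTA, 100 μg/mL BSA). DMSO ≤10%, compounds tested up to 100 μM. IC50 from fit of fractional activity = V0/[(I/IC50)^n + 1].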

Assay [7] concerns the target T1, Inosine-5'-monophosphate dehydrogenase 2. Kind of assay: Inhibition of human recombinant type II Inosine Monophosphate Dehydrogenase. at pH 8.0. Put shortly:
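Recombinant human type II IMPDH (12.5-25 pmol) in 0.1 M Tris-HCl pH 8.0, 0.1 M KCl, 3 mM EDTA, 100 μg/mL BSA. […] IC50 fitted with a Hill equation, fractional activity = V0/[(I/IC50)^n + 1].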

Assay [8] is described as follows: Compound was tested for inhibition of human Lymphocyte proliferation. The IC50 values were determined by interpolation using the cubic spline determination. Type of assay: functional. The procedure, abridged: as §1
For assay [9], the target named is T1, Inosine-5'-monophosphate dehydrogenase 2. Kind of assay: Inhibition of human recombinant inosine monophosphate dehydrogenase type II. The procedure, abridged:
as §2

In assay [10] the test system is Mus musculus. Kind of assay: % inhibition of Murine plaque forming cells response was measured in Mice at 12.5 mg/kg dose. Format: functional.
The subject of assay [11] is Mus musculus. Kind of assay: % inhibition of Murine plaque forming cells response was measured in Mice at 25 mg/kg dose. Format: functional.
Assay [12] concerns Mus musculus. Kind of assay: % inhibition of Murine plaque forming cells response was measured in Mice at 6.25 mg/kg dose. Format: functional.

`COc1c(C)c2c(c(O)c1C/C=C(\C)CCC(=O)O)C(=O)OC2` [MYCOPHENOLIC ACID]: the IC50 (commonly the concentration needed to halve the response being measured) in the assay listed under Homo sapiens stood at 58 nM. Moreover, the inhibition in vivo (commonly how much of the control response was suppressed) at 12.5 mg/kg with Mus musculus [1] came to 20%. Moreover, the inhibition in vivo at 25 mg/kg in the assay on Mus musculus [2] amounted to 36%. The molecule further had an inhibition in vivo at 6.25 mg/kg in the assay with Mus musculus [3] of 16%. The inhibition in vivo at 50 mg/kg in the assay with Mus musculus [4] was 81%. Further, the median effective dose (ED50) (commonly the dose that gives a 50% effect, or the effect in half of the subjects) in the assay listed under Mus musculus [5] is 33 mg/kg.

Regarding `C/C(=C\Cc1c(O)cc(C)c(C)c1C)CCC(=O)O`, in [6], the half-inhibitory concentration (IC50) was over 100 µM.

For `COc1c(C)c2c(c(O)c1C/C=C(\C)CCC(=O)O)C(=O)N(C)C2`, the concentration for half-maximal inhibition (IC50) is over 100 µM in assay [7] and over 10 µM in [8].

As for `CCc1c(C)c2c(c(O)c1C/C=C(\C)CCC(=O)O)C(=O)OC2`, the concentration for half-maximal inhibition (IC50) in the assay listed under Homo sapiens was determined as 57 nM; in assay [9], 12.6 nM. The molecule further registered an inhibition in vivo at 12.5 mg/kg in the assay on Mus musculus [10] of 73%. The inhibition in vivo at 25 mg/kg in the assay on Mus musculus [11] came out at 93%. In the assay listed under Mus musculus [5], the 50% effective dose (ED50) is 9 mg/kg. Besides, the inhibition in vivo at 6.25 mg/kg with Mus musculus [12] is 25%.
